Bioassay records (PubChem BioAssay)
CYP2C9 activ = increases human cytochrome P450 2C9 activity. activation factor at 5 µM. recombinant CYP2C9, luciferin-H conversion, luminescence; stronger effect = higher value; factor 1 = untreated enzyme, 0 = blocked. 1.4% of 96,000 active;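 active = activation factor of 2 or more for CYP2C9 at a 5 µM dose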;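 also: 0 = sulfaphenazole-blocked wells and 1 = vehicle-only wells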
Target sequence (P11712 whole entry, looked up): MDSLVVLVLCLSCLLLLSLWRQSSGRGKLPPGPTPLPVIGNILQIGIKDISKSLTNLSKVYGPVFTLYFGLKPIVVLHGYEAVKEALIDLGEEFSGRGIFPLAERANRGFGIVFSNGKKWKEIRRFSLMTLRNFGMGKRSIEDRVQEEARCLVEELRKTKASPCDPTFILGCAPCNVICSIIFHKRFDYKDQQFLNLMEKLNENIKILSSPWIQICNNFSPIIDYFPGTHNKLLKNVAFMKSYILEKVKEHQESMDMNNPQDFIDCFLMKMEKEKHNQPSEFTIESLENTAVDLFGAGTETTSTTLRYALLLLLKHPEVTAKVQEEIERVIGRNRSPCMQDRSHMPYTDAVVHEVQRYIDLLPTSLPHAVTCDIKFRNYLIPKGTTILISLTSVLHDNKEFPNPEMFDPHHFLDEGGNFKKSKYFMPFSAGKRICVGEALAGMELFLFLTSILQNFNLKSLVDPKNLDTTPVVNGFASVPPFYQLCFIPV
CYP2C9 inh = human CYP2C9 inhibition; inhibition, % at 5 µM; P11712; 20% of 96,000 active; CYP2C9 Supersomes, luciferin-H conversion, luminescence; AID 777;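 active = blocking of liver enzyme CYP2C9 beyond about 50% at 5 µM, limit read from the data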
CYP2C19 act = cytochrome P450 2C19 (human) activation | activation factor at 5 µM | P33261 | 96,000 tested, under 10 active | recombinant CYP2C19, luciferin-H EGE luminescence; stronger effect = higher value; 0 = fully inhibited enzyme, 1 = untreated enzyme;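 active = activation factor of at least 2 at 5 µM in the primary screen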;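 also: 0 = wells with 2.5 mM tranylcypromine and 1 = vehicle-only wells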
tolC growth inh = growth inhibitors of E. coli BW25113 tolC mutant; OD615; growth inhibition, % at 10 µM (by protocol); 2.2% of 65,000 active; AID 573;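 active = growth inhibition at or above a cutoff equal to the mean over every tested compound plus 3 SD, cut at about 60% in these data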;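 also: growth measured after 20 h incubation at 37 °C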
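System: E. coli ΔtolC::kan strain BW25113; Buffer or medium: LB broth supplemented with 50 µg/mL kanamycin; Compound: 10 µM final, single dose; Incubation: bacterial growth with compound for 20 h at 37 °C; Signal: A615 absorbance measurement; Evaluation: growth inhibition in percent.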
CYP2C19 inhib = human CYP2C19 inhibition; P33261; CYP2C19 Supersomes, luciferin-H EGE luminescence, 30 min; inhibition, % at 5 µM; 21% of 96,000 active;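 active = CYP2C19 inhibition above a set limit at 5 µM in the primary screen, cut at about 50% in these data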;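 also: plate controls were negative control wells for no effect and 2.5 mM tranylcypromine positive control for full effect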
E coli WT exp = blocks growth of wild type E. coli BW25113; growth inhibition, % at 100 µM; OD600 absorbance; 0.15% of 98,000 active; AID 710;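 active = growth inhibition above about 50% at one test dose, limit read from the data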;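 also: growth measured after 20 h incubation at 37 °C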
* hit, by the source's call; . = no result given. An excerpt weighted towards active compounds, which were near 29% of everything screened.

SMILES | CYP2C9 activ | CYP2C9 inh | CYP2C19 act | tolC growth inh | CYP2C19 inhib | E coli WT exp
O=C(NC1CCCCC1)C(c1ccncc1)N(Cc1ccccc1)C(=O)c1ccc(-c2ccccc2)[nH]1 (stereo not drawn) | 0.1 | 95.0* | 0.1 | . | 92.9* | -9.0
COc1ccc2c(CC(=O)N(C)CC3COc4ccccc4O3)coc2c1 (stereo not drawn) | 0.1 | 88.4* | 0 | 28.8 | 98.9* | 1.0
Cc1ccc(-c2n[nH]c(=S)n2/N=C/C=C/c2ccccc2[N+](=O)[O-])cc1 | 0.4 | 57.7* | 0.7 | . | 27.4 | -6.0
Cc1cc(-c2ccccc2)[nH]c(=O)c1S(=O)(=O)c1ccc(Cl)cc1 | 0.9 | 6.0 | 1.1 | . | -7.8 | -7.0
COC(=O)c1ccc(S(=O)(=O)NCCSc2nnc3c4ccccc4n(C)c3n2)cc1 | 0.1 | 94.6* | 0.3 | 0.5 | 67.6* | 4.0
CCCC1(C(=O)O)NC(c2cccc(OC)c2O)C2C(=O)N(c3ccccc3)C(=O)C21 (stereo not drawn) | 1.1 | -9.7 | 1 | -13.2 | -3.6 | 5.0
CC(=O)NC12CC3CC(C1)CC(C(=O)OCC(=O)Nc1ncc(Cl)cc1Cl)(C3)C2 | . | . | . | -7.2 | . | 7.0
O=C(NCCc1c[nH]c2ccccc12)Nc1cccc2ccccc12 | 1.6 | -62.2 | 0.1 | . | 86.1* | -1.0
O=C(/C=C/c1ccc(O)cc1)c1ccc(NC2=C(N3CCCCC3)C(=O)c3ccccc3C2=O)cc1 | 0.5 | 49.2 | 0.3 | . | 68.8* | -17.0
CCN(CC)CCNC(=O)c1ccccn1 | 1 | 4.2 | 0.9 | -10.0 | 6.2 | 7.0
COc1ccc(C2=NOC(C(=O)Nc3cc(Br)ccc3O)C2)cc1OC (stereo not drawn) | 1 | -0.6 | 0.9 | 22.6 | 12.4 | 0.0
Cc1cc(NC(=O)CSc2ncnc3ccccc23)no1 | 0.8 | 22.0 | 0.8 | 2.7 | 21.6 | 5.0
CSc1cccc(NC(=O)CN(C)S(=O)(=O)c2ccc(C)cc2)c1 | 1.2 | -18.4 | 0.5 | 16.4 | 52.1* | -23.0
COc1ccc(-c2nc3ccccc3c(=O)n2CCCN2CCOCC2)cc1 | 0.9 | 6.8 | 0.1 | 1.2 | 90.2* | 6.0
Oc1ccc2c(c1)oc1cc(O)ccc12 | 0.6 | 39.0 | 1.7 | 100.0* | -72.5 | 35.0
CN(CC(=O)NCc1ccco1)S(=O)(=O)c1cccc2cccnc12 | 1.5 | -50.4 | 0.9 | -2.7 | 13.4 | -6.0
O=C(Nc1cccc(C(F)(F)F)c1)C1CCN(S(=O)(=O)c2cnc[nH]2)CC1 | 0.2 | 82.2* | 0.5 | -10.3 | 54.6* | 5.0
Cc1ccc2nc(/C(C#N)=C\c3ccc(N4CCCCC4)c([N+](=O)[O-])c3)[nH]c2c1 | 0.4 | 59.1* | 0.4 | . | 55.7* | -13.0
Cc1ccc(S(=O)(=O)c2c(C)cc(C)nc2Oc2cccc(C(F)(F)F)c2)cc1 | 0.5 | 46.5 | 0.4 | . | 59.0* | -11.0
O=C(NC1(C(F)(F)F)C(=O)Nc2c1c(=O)[nH]c(=O)n2Cc1ccco1)C1CCCCC1 (stereo not drawn) | 1.1 | -6.6 | 1.1 | -1.1 | -11.8 | 0.0
COc1cccc(NC(=O)Cn2c(-c3cncs3)nc3ccccc32)c1 | 0.2 | 82.9* | 0.2 | 15.6 | 76.1* | -1.0
CC(=O)N1CCN(C(=S)c2ccc(-c3ccc(Cl)cc3)o2)CC1 | 0.8 | 15.1 | 0.8 | . | 20.2 | -3.0
CC(=O)Nc1ccc(NS(=O)(=O)c2cn(C)c(=O)n(C)c2=O)cc1 | 1.2 | -15.3 | 1.2 | -13.0 | -16.7 | 3.0
O=S(=O)(c1cccs1)n1nnc2ccccc21 | 1.9 | -86.9 | 0.9 | 12.4 | 5.3 | 14.0
CCOC(=O)c1ccc(NC(=O)COc2ccc(S(=O)(=O)NC(C)C)cc2)cc1 | 0.9 | 13.4 | 0.8 | -16.6 | 23.8 | -5.0
SMILES | CYP2C9 activ | CYP2C9 inh | CYP2C19 act | tolC growth inh | CYP2C19 inhib | E coli WT exp
CC(C)Oc1ccc(CNC(=O)CC(c2ccccc2)c2cc(Cl)ccc2O)cc1 (stereo not drawn) | 0 | 95.6* | 0.1 | . | 86.8* | -7.0
Cc1ccc2c(Cl)c(C(=O)Nc3cc(C)on3)sc2c1 | 0.8 | 16.7 | 0.9 | . | 10.1 | -6.0
COc1cccc(CNC(=O)C2CCCN(S(=O)(=O)c3cccc4nonc34)C2)c1 (stereo not drawn) | 0.7 | 28.2 | 0.9 | . | 11.4 | -6.0
CCCOC(=O)c1ccc(OC(=O)c2ccco2)cc1 | 2* | -96.9 | 0.9 | 1.9 | 11.8 | 14.0
Cn1c(SCc2ccc(Br)cc2)nnc1-c1ccncc1 | 0.3 | 74.8* | 0.1 | 1.1 | 94.2* | 1.0
COCCNC(=O)c1onc(CSc2cccc(Cl)c2)c1C(=O)O | 0.9 | 13.7 | 1.2 | . | -15.8 | -3.0
CCOC(=O)N1CCN(C(=O)c2nc3ccccc3s2)CC1 | 1 | 3.5 | 0.8 | -1.6 | 15.9 | -11.0
C=CCOC(=O)C1=C(C)NC(C)=C(C(=O)OCC=C)C1c1ccc(O)cc1 | 0 | 100.4* | 0 | 24.6 | 99.5* | .
COc1ccc(C(CNC(=O)c2ccc(S(=O)(=O)N3CCOCC3)cc2)N2CCCCC2)cc1 (stereo not drawn) | . | . | . | -11.0 | . | 1.0
Cc1c(S(=O)(=O)N2CCN(C(c3ccccc3)c3ccccc3)CC2)c(=O)n(C)c(=O)n1C | 0.8 | 16.2 | 1.1 | . | -13.4 | -5.0
CC1CCC(C(C)C)C(OC(=O)CSc2nnc(N)s2)C1 (stereo not drawn) | 0.6 | 39.8 | 0.3 | . | 65.5* | 7.0
Clc1ccccc1OCc1nc(-c2ccc(Br)o2)no1 | 0.4 | 57.8* | 0.1 | . | 93.8* | -1.0
CCOC(=O)N1CCN(C(=O)c2oc3ccc(S(=O)(=O)N4CC(C)CC(C)C4)cc3c2C)CC1 (stereo not drawn) | 0.5 | 51.3* | 0.4 | 12.9 | 60.8* | -9.0
Oc1c(C(c2ccco2)N2CCOCC2)sc2ncnn12 (stereo not drawn) | 0.5 | 45.9 | 0.7 | -7.2 | 33.7 | -6.0
CN(c1ccc(C(=O)N2CCOCC2)cc1[N+](=O)[O-])C1CCCCC1 | 1 | -2.2 | 1 | . | 0.2 | 7.0
CC(C)(C)C(=O)NC(=S)Nc1ccccc1C(=O)Nc1ccccc1 | 1 | -3.7 | 0.8 | . | 17.6 | 1.0
COc1cccc(-c2csc(N3CCN(C(=S)Nc4ccccc4OC)CC3)n2)c1 | 1.1 | -5.6 | 0.3 | . | 70.2* | -19.0
CCOC(=O)c1cccc(NC(=O)Cn2c(CC(=O)N3CCCC3)nc3ccccc32)c1 | 0.1 | 87.9* | 0.8 | -2.7 | 17.2 | -4.0
CCN1C(=O)/C(=C2\C=Cc3ccccc3N2CC)OC1=S | . | . | . | 2.2 | . | .
CN(Cc1ccccc1)Cc1nc2c(c(=O)n(C)c(=O)n2C)n1Cc1ccc(Cl)cc1 | 0.5 | 50.3* | 0.8 | 50.6 | 22.2 | 1.0
COc1ccc2nc(SCC(=O)Nc3ccccc3C#N)[nH]c2c1 | 0.3 | 67.1* | 0.6 | 10.7 | 37.7 | 10.0
Cc1c(C#N)c2ccccc2n1CC(=O)NCc1cccnc1 | 0.5 | 54.5* | 0.3 | -5.6 | 71.2* | 3.0
COC(=O)c1ccccc1NC(=O)c1sc(=S)n(C)c1N | 0.6 | 38.7 | 0.8 | 3.0 | 18.5 | -2.0
O=S(=O)(NCC1CCCO1)c1ccc(S(=O)(=O)N2CCCC2)cc1 (stereo not drawn) | 0.9 | 9.7 | 1 | . | 4.5 | 1.0
COc1ccc(NC(=O)c2cc3c(-c4ccc(OC)c(OC)c4)nn(C)c3s2)cc1OC | 0.3 | 74.3* | 0.4 | . | 56.9* | -11.0
